Laboratory results from ChEMBL document CHEMBL4261600 (Eur J Med Chem, 2018).
Activity calls are given as the source filed them.

Assays:
[1] = molecular target: Phosphatidylinositol 4-kinase beta (Homo sapiens) (UniProt Q9UBF8); test: Binding affinity to wild-type human full length PIK4CB (M1 to M828 residues) expressed in mammalian expression system assessed as remaining unbound target protein level at 1000 nM by Kinomescan method relative to control
Outline: (§1)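 Profiled in a KINOMEscan binding panel with the inhibitor at a single concentration of 1 μM. Binding to each kinase was read out as percent of control, relative to a DMSO control. Strong binders were defined as those with a percent control value below 1.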

[2] = molecular target: Serine/threonine-protein kinase PAK 5 (Homo sapiens) (UniProt Q9P286); test: Binding affinity to wild-type human partial length PAK7 (Y400 to H719 residues) expressed in bacterial expression system assessed as remaining unbound target protein level at 1000 nM by Kinomescan method relative to control
Ramos = test: Antiproliferative activity against human Ramos cells after 72 hrs by Celltiter-Glo assay; type: functional
Outline: (§2)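 Cells seeded at 3000/well in 96-well plates, exposed to serially diluted compound for 72 h at 37 °C, 5% CO2. Viability read by CellTiter-Glo luminescence and normalized to DMSO control. GI50 derived from curve fit, mean of three independent measurements. Culture media: DMEM/10% FBS for adherent lines; IMDM for MV4-11 and MEC-1/2; RPMI 1640 for suspension lines and CHL.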

[3] = Antiproliferative activity against human MEC2 cells after 72 hrs by Celltiter-Glo assay; type: functional; conditions: MEC2, 72 h; outline: as §2
HL-60 = test: Induction of apoptosis in human HL60 cells assessed as decrease in BCL-2 level up to 3 uM after 2 hrs by immunoblotting analysis; type: functional, cell-based
[4] = molecular target: Hormonally up-regulated neu tumor-associated kinase (Homo sapiens) (UniProt P57058); test: Binding affinity to wild-type human partial length HUNK (A31 to K354 residues) expressed in bacterial expression system assessed as remaining unbound target protein level at 1000 nM by Kinomescan method relative to control
Outline: (§3)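 KINOMEscan binding panel of 468 kinases/mutants. Inhibitor was tested at a single concentration of 1 μM. Binding is reported as percent of control, defined relative to a DMSO control.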

[5] = molecular target: Hepatocyte growth factor receptor (Homo sapiens) (UniProt P08581); test: Binding affinity to wild-type human partial length MET (D1010 to S1367 residues) expressed in bacterial expression system assessed as remaining unbound target protein level at 1000 nM by Kinomescan method relative to control
[6] = molecular target: 5'-AMP-activated protein kinase catalytic subunit alpha-1 (Homo sapiens) (UniProt Q13131); test: Binding affinity to wild-type human partial length AMPK alpha1 (M1 to E306 residues) expressed in bacterial expression system assessed as remaining unbound target protein level at 1000 nM by Kinomescan method relative to control
Outline: (§4)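 KINOMEscan competition binding profile across a panel of 468 kinases and mutants, with the inhibitor tested at a single concentration of 1 μM. Binding is reported as percent of control, meaning signal relative to a DMSO control.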

[7] = Clearance in mouse at 3 mg/kg, iv by LC-MS/MS analysis; type: ADME, organism-based; conditions: in vivo
[8] = molecular target: Mitogen-activated protein kinase 12 (Homo sapiens) (UniProt P53778); test: Binding affinity to wild-type human full length p38-gamma (M1 to L367 residues) expressed in mammalian expression system assessed as remaining unbound target protein level at 1000 nM by Kinomescan method relative to control; outline: as §4
[9] = molecular target: Ephrin type-B receptor 4 (Homo sapiens) (UniProt P54760); test: Binding affinity to wild-type human partial length EPHB4 (H585 to G892 residues) expressed in bacterial expression system assessed as remaining unbound target protein level at 1000 nM by Kinomescan method relative to control; outline: as §3
[10] = test system: Epidermal growth factor receptor (Homo sapiens), P00533 [UNDEFINED MUTATION]; test: Binding affinity to human partial length EGFR L747-E749del/A750P mutant expressed in bacterial expression system assessed as remaining unbound target protein level at 1000 nM by Kinomescan method relative to control
Outline: (§5)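 KINOMEscan competition-binding profiling across the panel of 468 kinases and mutants, with inhibitor tested at 1 μM. Binding is expressed as percent of control, with DMSO as the reference control.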

[11] = test system: Receptor-type tyrosine-protein kinase FLT3 (Homo sapiens), P36888 [K663Q]; test: Binding affinity to human partial length FLT3 K663Q mutant (V592 to Y969 residues) expressed in bacterial expression system assessed as remaining unbound target protein level at 1000 nM by Kinomescan method relative to control; outline: as §5
[12] = Half life in Sprague-Dawley rat at 20 mg/kg, po by LC-MS/MS analysis; type: ADME, organism-based; conditions: in vivo
[13] = molecular target: Tyrosine-protein kinase receptor TYRO3 (Homo sapiens) (UniProt Q06418); test: Binding affinity to wild-type human partial length TYRO3 (S497 to T814 residues) expressed in bacterial expression system assessed as remaining unbound target protein level at 1000 nM by Kinomescan method relative to control
[14] = test system: Receptor-type tyrosine-protein kinase FLT3 (Homo sapiens), P36888 [UNDEFINED MUTATION]; test: Binding affinity to human partial length FLT3 ITD/F691L double mutant expressed in bacterial expression system assessed as remaining unbound target protein level at 1000 nM by Kinomescan method relative to control; outline: as §5
[15] = molecular target: Bone morphogenetic protein receptor type-1B (Homo sapiens) (UniProt O00238); test: Binding affinity to wild-type human partial length BMPR1B (D178 to L502 residues) expressed in mammalian expression system assessed as remaining unbound target protein level at 1000 nM by Kinomescan method relative to control
[16] = molecular target: Dual specificity tyrosine-phosphorylation-regulated kinase 1B (Homo sapiens) (UniProt Q9Y463); test: Binding affinity to wild-type human full length DYRK1B (M1 to S629 residues) expressed in bacterial expression system assessed as remaining unbound target protein level at 1000 nM by Kinomescan method relative to control; outline: as §4
[17] = molecular target: Serine/threonine-protein kinase BRSK1 (Homo sapiens) (UniProt Q8TDC3); test: Binding affinity to wild-type human partial length BRSK1 (M1 to E754 residues) expressed in bacterial expression system assessed as remaining unbound target protein level at 1000 nM by Kinomescan method relative to control; outline: as §1
[18] = molecular target: Serine/threonine-protein kinase PAK 1 (Homo sapiens) (UniProt Q13153); test: Binding affinity to wild-type human partial length PAK1 (S149 to H545 residues) expressed in bacterial expression system assessed as remaining unbound target protein level at 1000 nM by Kinomescan method relative to control
[19] = molecular target: Mitogen-activated protein kinase 1 (Homo sapiens) (UniProt P28482); test: Binding affinity to wild-type human full length ERK2 (M1 to S360 residues) expressed in bacterial expression system assessed as remaining unbound target protein level at 1000 nM by Kinomescan method relative to control
Outline: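 Single-point competition binding screen across a panel of 468 kinases and mutants, with the inhibitor at 1 μM. Binding is read out as percent of a DMSO control, and targets below 1 percent control were classed as strong binders.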

Hepatocyte growth factor receptor (Homo sapiens), sequence (P08581 whole entry, the tested form may be a part): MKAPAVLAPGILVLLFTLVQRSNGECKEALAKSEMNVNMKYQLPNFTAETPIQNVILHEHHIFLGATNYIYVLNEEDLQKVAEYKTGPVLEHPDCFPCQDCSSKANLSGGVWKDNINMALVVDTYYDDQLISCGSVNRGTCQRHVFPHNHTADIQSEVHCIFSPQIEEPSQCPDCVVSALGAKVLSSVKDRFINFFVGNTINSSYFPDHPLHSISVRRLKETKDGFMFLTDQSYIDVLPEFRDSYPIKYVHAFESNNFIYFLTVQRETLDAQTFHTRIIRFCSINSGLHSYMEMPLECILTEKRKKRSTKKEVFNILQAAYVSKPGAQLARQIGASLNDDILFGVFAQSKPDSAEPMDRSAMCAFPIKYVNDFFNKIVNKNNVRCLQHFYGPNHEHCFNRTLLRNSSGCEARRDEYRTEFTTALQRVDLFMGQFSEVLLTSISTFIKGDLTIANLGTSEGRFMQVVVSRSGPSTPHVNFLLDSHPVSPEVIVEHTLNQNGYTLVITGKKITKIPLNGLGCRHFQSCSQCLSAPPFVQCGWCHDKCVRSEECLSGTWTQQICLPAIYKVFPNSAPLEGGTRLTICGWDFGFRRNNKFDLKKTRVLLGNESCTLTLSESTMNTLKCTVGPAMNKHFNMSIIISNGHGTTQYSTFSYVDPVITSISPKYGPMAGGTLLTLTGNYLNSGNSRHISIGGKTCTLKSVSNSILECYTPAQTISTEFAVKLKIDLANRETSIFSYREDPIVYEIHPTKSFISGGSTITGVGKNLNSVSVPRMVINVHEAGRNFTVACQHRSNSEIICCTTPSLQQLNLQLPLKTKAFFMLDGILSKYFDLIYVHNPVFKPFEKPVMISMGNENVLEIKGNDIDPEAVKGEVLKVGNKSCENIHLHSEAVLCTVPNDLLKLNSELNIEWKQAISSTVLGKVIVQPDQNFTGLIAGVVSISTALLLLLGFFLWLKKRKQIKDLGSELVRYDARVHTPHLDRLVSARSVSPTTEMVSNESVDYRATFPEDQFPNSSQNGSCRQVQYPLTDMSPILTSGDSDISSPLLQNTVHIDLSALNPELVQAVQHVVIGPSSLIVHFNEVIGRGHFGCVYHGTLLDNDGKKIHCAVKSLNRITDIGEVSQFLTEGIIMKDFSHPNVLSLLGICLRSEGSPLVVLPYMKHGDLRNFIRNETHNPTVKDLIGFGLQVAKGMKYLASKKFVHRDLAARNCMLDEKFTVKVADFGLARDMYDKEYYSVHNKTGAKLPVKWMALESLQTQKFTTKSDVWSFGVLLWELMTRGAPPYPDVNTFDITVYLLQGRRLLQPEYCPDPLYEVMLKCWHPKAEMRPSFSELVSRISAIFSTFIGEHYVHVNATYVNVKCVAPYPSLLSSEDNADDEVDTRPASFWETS
Epidermal growth factor receptor (Homo sapiens), P00533 [UNDEFINED MUTATION], sequence (P00533 whole entry, looked up, stated change not applied): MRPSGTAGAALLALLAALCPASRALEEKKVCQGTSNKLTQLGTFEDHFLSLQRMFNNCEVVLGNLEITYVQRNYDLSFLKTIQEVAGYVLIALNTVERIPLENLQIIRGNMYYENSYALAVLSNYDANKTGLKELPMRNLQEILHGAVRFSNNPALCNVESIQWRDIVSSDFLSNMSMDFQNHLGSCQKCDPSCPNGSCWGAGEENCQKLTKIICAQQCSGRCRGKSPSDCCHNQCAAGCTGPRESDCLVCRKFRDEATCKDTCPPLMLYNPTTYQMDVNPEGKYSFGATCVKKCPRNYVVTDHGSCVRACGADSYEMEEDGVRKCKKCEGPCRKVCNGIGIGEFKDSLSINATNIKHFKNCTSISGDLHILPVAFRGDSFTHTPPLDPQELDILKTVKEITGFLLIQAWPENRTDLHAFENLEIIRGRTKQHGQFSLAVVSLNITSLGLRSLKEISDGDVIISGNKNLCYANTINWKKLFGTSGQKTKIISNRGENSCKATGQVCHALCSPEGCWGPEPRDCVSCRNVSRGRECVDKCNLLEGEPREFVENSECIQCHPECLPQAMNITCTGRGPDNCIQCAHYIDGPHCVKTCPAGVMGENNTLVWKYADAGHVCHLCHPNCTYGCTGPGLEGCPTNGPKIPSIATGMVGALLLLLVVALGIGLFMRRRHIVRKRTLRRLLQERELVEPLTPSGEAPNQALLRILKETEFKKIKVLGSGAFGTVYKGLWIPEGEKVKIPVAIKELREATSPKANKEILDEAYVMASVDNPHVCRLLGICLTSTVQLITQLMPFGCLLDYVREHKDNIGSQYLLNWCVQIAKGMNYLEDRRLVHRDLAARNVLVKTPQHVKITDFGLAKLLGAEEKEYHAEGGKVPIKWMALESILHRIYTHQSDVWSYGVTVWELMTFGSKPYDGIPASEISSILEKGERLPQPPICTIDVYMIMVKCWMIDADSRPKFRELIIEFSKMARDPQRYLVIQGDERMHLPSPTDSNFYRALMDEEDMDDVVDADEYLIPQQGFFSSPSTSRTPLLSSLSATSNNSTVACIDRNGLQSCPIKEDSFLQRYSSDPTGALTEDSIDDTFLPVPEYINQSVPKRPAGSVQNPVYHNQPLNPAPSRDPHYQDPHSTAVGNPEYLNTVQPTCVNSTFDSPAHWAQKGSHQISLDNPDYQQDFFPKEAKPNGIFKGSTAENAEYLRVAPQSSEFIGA
Mitogen-activated protein kinase 12 (Homo sapiens), sequence (P53778 whole entry, the tested form may be a part): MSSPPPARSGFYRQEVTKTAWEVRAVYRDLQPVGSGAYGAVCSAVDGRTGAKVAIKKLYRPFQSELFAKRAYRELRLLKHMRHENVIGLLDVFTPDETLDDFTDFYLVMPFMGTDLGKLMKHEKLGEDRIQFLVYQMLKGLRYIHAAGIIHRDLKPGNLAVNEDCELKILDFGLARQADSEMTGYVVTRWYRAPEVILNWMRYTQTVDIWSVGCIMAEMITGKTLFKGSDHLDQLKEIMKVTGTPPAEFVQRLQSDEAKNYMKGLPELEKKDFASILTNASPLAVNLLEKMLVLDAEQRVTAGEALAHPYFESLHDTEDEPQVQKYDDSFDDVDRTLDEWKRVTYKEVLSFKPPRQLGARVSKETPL
Tyrosine-protein kinase receptor TYRO3 (Homo sapiens), sequence (Q06418 whole entry, the tested form may be a part): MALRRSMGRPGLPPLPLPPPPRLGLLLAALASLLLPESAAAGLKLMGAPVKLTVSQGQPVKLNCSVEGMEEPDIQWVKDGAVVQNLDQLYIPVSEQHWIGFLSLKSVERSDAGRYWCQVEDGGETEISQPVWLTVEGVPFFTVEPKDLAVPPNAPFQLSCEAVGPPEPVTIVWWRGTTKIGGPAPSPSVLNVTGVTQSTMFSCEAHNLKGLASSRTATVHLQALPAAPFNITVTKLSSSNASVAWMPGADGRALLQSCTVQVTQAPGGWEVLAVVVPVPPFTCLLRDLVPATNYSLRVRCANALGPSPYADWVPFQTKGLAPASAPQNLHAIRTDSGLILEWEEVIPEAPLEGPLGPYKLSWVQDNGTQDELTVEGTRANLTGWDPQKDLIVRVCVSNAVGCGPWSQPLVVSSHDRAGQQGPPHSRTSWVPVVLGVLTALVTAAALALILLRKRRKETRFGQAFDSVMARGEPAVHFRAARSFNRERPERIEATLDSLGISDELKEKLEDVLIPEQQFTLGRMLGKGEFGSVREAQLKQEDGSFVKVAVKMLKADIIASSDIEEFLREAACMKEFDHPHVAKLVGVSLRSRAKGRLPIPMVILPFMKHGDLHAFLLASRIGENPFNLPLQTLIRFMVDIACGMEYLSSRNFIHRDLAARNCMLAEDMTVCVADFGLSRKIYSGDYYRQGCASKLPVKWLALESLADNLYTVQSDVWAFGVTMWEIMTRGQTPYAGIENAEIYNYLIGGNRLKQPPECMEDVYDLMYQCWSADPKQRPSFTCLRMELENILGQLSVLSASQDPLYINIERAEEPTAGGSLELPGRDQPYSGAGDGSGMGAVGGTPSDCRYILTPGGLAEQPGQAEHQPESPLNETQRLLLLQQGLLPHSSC
Bone morphogenetic protein receptor type-1B (Homo sapiens), sequence (O00238 whole entry, the tested form may be a part): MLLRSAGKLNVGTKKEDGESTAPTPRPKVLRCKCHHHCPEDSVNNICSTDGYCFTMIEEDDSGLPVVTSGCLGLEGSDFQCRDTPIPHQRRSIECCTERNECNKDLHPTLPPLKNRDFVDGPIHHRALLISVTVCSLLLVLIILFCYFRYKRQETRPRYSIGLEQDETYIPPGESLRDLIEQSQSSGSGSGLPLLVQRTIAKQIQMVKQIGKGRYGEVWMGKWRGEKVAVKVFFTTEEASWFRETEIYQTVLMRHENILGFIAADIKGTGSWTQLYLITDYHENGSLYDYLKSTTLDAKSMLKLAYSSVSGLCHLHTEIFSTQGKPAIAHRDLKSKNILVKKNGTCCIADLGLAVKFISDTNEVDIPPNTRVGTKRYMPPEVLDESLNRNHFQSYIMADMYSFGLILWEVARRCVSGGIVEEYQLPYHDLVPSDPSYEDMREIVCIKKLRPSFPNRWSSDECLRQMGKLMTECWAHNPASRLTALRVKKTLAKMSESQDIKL
Mitogen-activated protein kinase 1 (Homo sapiens), sequence (P28482 whole entry, the tested form may be a part): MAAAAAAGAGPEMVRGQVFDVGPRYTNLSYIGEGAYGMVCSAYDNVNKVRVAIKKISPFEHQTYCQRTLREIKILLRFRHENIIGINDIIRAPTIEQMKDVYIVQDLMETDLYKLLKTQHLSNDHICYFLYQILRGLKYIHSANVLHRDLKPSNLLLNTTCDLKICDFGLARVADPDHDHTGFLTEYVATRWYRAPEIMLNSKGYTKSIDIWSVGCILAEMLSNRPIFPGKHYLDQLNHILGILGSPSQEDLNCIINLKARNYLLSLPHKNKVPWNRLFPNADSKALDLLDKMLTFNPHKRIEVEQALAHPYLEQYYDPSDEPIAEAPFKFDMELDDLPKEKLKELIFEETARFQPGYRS

COCCN[C@H]1CC[C@H](Nc2cc(-c3csc(NCC4(C#N)CCOCC4)n3)c(Cl)cn2)CC1
Activity [1]: 100% | Activity [2]: 98% | GI50 (Ramos): 13 nM | GI50 [3]: 37 nM | Activity (HL-60): inactive | Activity [4]: 81% | Activity [5]: 73% | Activity [6]: 94% | clearance [7]: 123 mL/min/kg | Activity [8]: 99% | Activity [9]: 86% | Activity [10]: 92% | Activity [11]: 97% | half-life [12]: 3.37 h | Activity [13]: 68% | Activity [14]: 75% | Activity [15]: 84% | Activity [16]: 0.35% | Activity [17]: 85% | Activity [18]: 100% | Activity [19]: 96%
